Measurements collected from several papers.
Each line is one published result; the experiments were not run side by side.
CHEK1: Serine/threonine-protein kinase Chk1 (CHEK1, Homo sapiens, UniProt O14757)
TLR8: Toll-like receptor 8 (TLR8, Homo sapiens, UniProt Q9NR97)
PPARG: Peroxisome proliferator-activated receptor gamma (PPARG, Homo sapiens, UniProt P37231)

`CCCCCCCC/C=C\CCCCCCCC(=O)O[C@H](CC(=O)[O-])C[N+](C)(C)C` has an EC50 of 600 nM (Pantothenate kinase 3 (PANK3, Homo sapiens, UniProt Q9H999); enzyme activity, inhibitor, radiometric).
For `COc1cc(Nc2ncc3c(n2)-c2ccc(Cl)cc2C(c2c(F)cccc2OC)=NC3)ccc1C(=O)NCCOCCOCCNC(=O)COc1cccc2c1C(=O)N(C1CCC(=O)NC1=O)C2=O` (centres unmarked), the Kd was 6430 nM (Ferrochelatase, mitochondrial (FECH, Homo sapiens, UniProt P22830); binding; lysate).
With `COc1cc(-c2ccc3c(c2)Nc2ccc(NC(N)=O)cc2NC3=O)ccc1[N+](=O)[O-]` the IC50 was 6.41 nM (CHEK1; enzyme activity, inhibitor).
The EC50 of `CCCCOc1nc(N)c2[nH]c(=O)n(CCN)c2n1` is reported as 209000 nM (TLR8; reporter gene, agonist).
The EC50 of `CCOCc1nc(O)c(-c2nnc(Cc3ccc(Cl)cn3)o2)c(O)c1-c1c(OC)cccc1OC` is reported as 0.02 nM (Apelin receptor (Rattus norvegicus, UniProt Q9JHG3); cAMP, agonist).
`COC(=O)Cc1ccc2c(c1)NC(=O)c1ccc(-c3cc(OC)ncc3C)cc1N2` gave an IC50 of 7.79 nM (CHEK1; enzyme activity, inhibitor).
For `Cc1ccc(-c2ccc(F)cc2COc2ccc(CCC(=O)O)cc2)cc1`, the EC50 was over 100000 nM (PPARG; reporter gene, agonist, luciferase).
For `COc1cc(-c2cc3c(cc2C)C(=O)Nc2cc(CC(=O)Nc4ccc(N5CCOCC5)cc4)ccc2N3)ccc1[N+](=O)[O-]`, the IC50 was 64.4 nM (CHEK1; enzyme activity, inhibitor).
`CC[C@@H](Oc1cccc(CN(CCCOc2ccc(OC)cc2)c2nc3ccccc3o2)c1)C(=O)O` gave a Kd of 9030 nM (PPARG; binding, ITC).
For `O=C(O)c1ccc(-c2[nH]nc3c2Cc2cc(CNC4CCC(O)CC4)ccc2-3)o1` (centres unmarked), the IC50 was 1560 nM (CHEK1; enzyme activity, inhibitor).
`c1ccc2c(Oc3nc(Nc4ccc(N5CCOCC5)cc4)c4ncn(C5CCCCC5)c4n3)cccc2c1` gave an EC50 of 229 nM (Protein smoothened (SMO, Homo sapiens, UniProt Q99835); GTPγS binding, agonist, radiometric; cell membranes).
For `C#Cc1cccc(Nc2ncnc3cc(OC)c(OCCCCCCC(=O)NO)cc23)c1`, the Kd was over 30200 nM (Histone deacetylase 5 (HDAC5, Homo sapiens, UniProt Q9UQL6); cell-free assay).
With `O=C(O)C1=CCCN(CCON=C(c2ccccc2)c2ccccc2)C1` the IC50 was 210 nM (Sodium- and chloride-dependent GABA transporter 1 (Slc6a1, Rattus norvegicus, UniProt P23978); ligand displacement, radioligand).
For `COc1ccc(-c2nsc(NC(=O)[C@@H]3C[C@H]3C)c2C)cc1`, the EC50 was over 25000 nM (Metabotropic glutamate receptor 5 (GRM5, Homo sapiens, UniProt P41594); calcium signal, agonist).
With `Oc1ccc(-c2ccc(-c3[nH]nc4c3Cc3cc(O)ccc3-4)cc2)cc1` the IC50 was 5.9 nM (CHEK1; enzyme activity, inhibitor).
The EC50 of `CCCCc1nc2c(o1)c(N)nc1ccccc12` is reported as 12500 nM (TLR8; reporter gene, agonist).
With `Cc1cc2nc3c(=O)[nH]c(=O)nc-3n(C[C@H](O)[C@H](O)[C@H](O)COP(=O)(O)OP(=O)(O)OC[C@H]3O[C@@H](n4cnc5c(N)ncnc54)[C@H](O)[C@@H]3O)c2cc1C` the Kd was 62 nM (YTH domain-containing family protein 2 (YTHDF2, Homo sapiens, UniProt Q9Y5A9); binding; lysate).
